B1: Nitric oxide synthase, inducible (Mus musculus), P29477 (protein)
chain: MACPWKFLFKVKSYQSDLKEEKDINNNVKKTPCAVLSPTIQDDPKSHQNGSPQLLTGTAQNVPESLDKLHVTSTRPQYVRIKNWGSGEILHDTLHHKATSDFTCKSKSCLGSIMNPKSLTRGPRDKPTPLEELLPHAIEFINQYYGSFKEAKIEEHLARLEAVTKEIETTGTYQLTLDELIFATKMAWRNAPRCIGRIQWSNLQVFDARNCSTAQEMFQHICRHILYATNNGNIRSAITVFPQRSDGKHDFRLWNSQLIRYAGYQMPDGTIRGDAATLEFTQLCIDLGWKPRYGRFDVLPLVLQADGQDPEVFEIPPDLVLEVTMEHPKYEWFQELGLKWYALPAVANMLLEVGGLEFPACPFNGWYMGTEIGVRDFCDTQRYNILEEVGRRMGLETHTLASLWKDRAVTEINVAVLHSFQKQNVTIMDHHTASESFMKHMQNEYRARGGCPADWIWLVPPVSGSITPVFHQEMLNYVLSPFYYYQIEPWKTHIWQNEKLRPRRREIRFRVLVKVVFFASMLMRKVMASRVRATVLFATETGKSEALARDLATLFSYAFNTKVVCMDQYKASTLEEEQLLLVVTSTFGNGDCPSNGQTLKKSLFMLRELNHTFRYAVFGLGSSMYPQFCAFAHDIDQKLSHLGASQLAPTGEGDELSGQEDAFRSWAVQTFRAACETFDVRSKHHIQIPKRFTSNATWEPQQYRLIQSPEPLDLNRALSSIHAKNVFTMRLKSQQNLQSEKSSRTTLLVQLTFEGSRGPSYLPGEHLGIFPGNQTALVQGILERVVDCPTPHQTVCLEVLDESGSYWVKDKRLPPCSLSQALTYFLDITTPPTQLQLHKLARFATDETDRQRLEALCQPSEYNDWKFSNNPTFLEVLEEFPSLHVPAAFLLSQLPILKPRYYSISSSQDHTPSEVHLTVAVVTYRTRDGQGPLHHGVCSTWIRNLKPQDPVPCFVRSVSGFQLPEDPSQPCILIGPGTGIAPFRSFWQQRLHDSQHKGLKGGRMSLVFGCRHPEEDHLYQEEMQEMVRKRVLFQVHTGYSRLPGKPKVYVQDILQKQLANEVLSVLHGEQGHLYICGDVRMARDVATTLKKLVATKLNLSEEQVEDYFFQLKSQKRYHEDIFGAVFSYGAKKGSALEEPKATRL
B2: Nitric oxide synthase 3 (Bos taurus), P29473 (protein)
chain: MGNLKSVGQEPGPPCGLGLGLGLGLCGKQGPASPAPEPSRAPAPATPHAPDHSPAPNSPTLTRPPEGPKFPRVKNWELGSITYDTLCAQSQQDGPCTPRCCLGSLVLPRKLQTRPSPGPPPAEQLLSQARDFINQYYSSIKRSGSQAHEERLQEVEAEVASTGTYHLRESELVFGAKQAWRNAPRCVGRIQWGKLQVFDARDCSSAQEMFTYICNHIKYATNRGNLRSAITVFPQRAPGRGDFRIWNSQLVRYAGYRQQDGSVRGDPANVEITELCIQHGWTPGNGRFDVLPLLLQAPDEAPELFVLPPELVLEVPLEHPTLEWFAALGLRWYALPAVSNMLLEIGGLEFSAAPFSGWYMSTEIGTRNLCDPHRYNILEDVAVCMDLDTRTTSSLWKDKAAVEINLAVLHSFQLAKVTIVDHHAATVSFMKHLDNEQKARGGCPADWAWIVPPISGSLTPVFHQEMVNYILSPAFRYQPDPWKGSATKGAGITRKKTFKEVANAVKISASLMGTLMAKRVKATILYASETGRAQSYAQQLGRLFRKAFDPRVLCMDEYDVVSLEHEALVLVVTSTFGNGDPPENGESFAAALMEMSGPYNSSPRPEQHKSYKIRFNSVSCSDPLVSSWRRKRKESSNTDSAGALGTLRFCVFGLGSRAYPHFCAFARAVDTRLEELGGERLLQLGQGDELCGQEEAFRGWAKAAFQASCETFCVGEEAKAAAQDIFSPKRSWKRQRYRLSTQAEGLQLLPGLIHVHRRKMFQATVLSVENLQSSKSTRATILVRLDTAGQEGLQYQPGDHIGICPPNRPGLVEALLSRVEDPPPPTESVAVEQLEKGSPGGPPPSWVRDPRLPPCTLRQALTFFLDITSPPSPRLLRLLSTLAEEPSEQQELETLSQDPRRYEEWKWFRCPTLLEVLEQFPSVALPAPLLLTQLPLLQPRYYSVSSAPNAHPGEVHLTVAVLAYRTQDGLGPLHYGVCSTWLSQLKTGDPVPCFIRGAPSFRLPPDPYVPCILVGPGTGIAPFRGFWQERLHDIESKGLQPAPMTLVFGCRCSQLDHLYRDEVQDAQERGVFGRVLTAFSREPDSPKTYVQDILRTELAAEVHRVLCLERGHMFVCGDVTMATSVLQTVQRILATEGDMELDEAGDVIGVLRDQQRYHEDIFGLTLRTQEVTSRIRTQSFSLQERHLRGAVPWAFDPPGPDTPGP

What was measured:
[1] = substrate: N=C(N)NCCC[C@H](N)C(=O)O; assay: (§1) Activity of mouse iNOS by Michaelis-Menten equation analysis
How it was run: (§2)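 Murine iNOS kinetics used a hemoglobin capture assay at 30 °C, with no CaCl₂ or calmodulin. The mix held varied substrate concentrations, NADPH, 0.125 mg/mL ferrous hemoglobin-A₀ and H₄B in 100 mM HEPES (pH 7.5), and enzyme addition started it. Absorbance at 401 nm tracked NO-mediated hemoglobin oxidation. Km and kcat were obtained by nonlinear Michaelis–Menten regression of activity against substrate concentration.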

[2] = substrate: N=C(N)NC[C@H]1C[C@@H]1[C@H](N)C(=O)O; assay: as §1; how it was run: as §2
[3] = substrate: N=C(N)NC[C@H]1C[C@H]1[C@H](N)C(=O)O; assay: as §1; how it was run: as §2
[4] = substrate: N=C(N)NCCC[C@H](N)C(=O)O; assay: (§3) Ratio of Kcat to Km for mouse iNOS by Michaelis-Menten equation analysis; how it was run: as §2
[5] = substrate: N=C(N)NC[C@H]1C[C@@H]1[C@H](N)C(=O)O; assay: as §3; how it was run: as §2
[6] = substrate: N=C(N)NC[C@H]1C[C@H]1[C@H](N)C(=O)O; assay: as §3; how it was run: as §2
[7] = substrate: N=C(N)NCCC[C@H](N)C(=O)O; assay: (§4) Activity of bovine eNOS by Michaelis-Menten equation analysis; conditions: Bos taurus
How it was run: (§5)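 Bovine eNOS run as a hemoglobin capture assay at 30 °C. The mix held varied substrate concentrations, 1.0 mM CaCl₂, 600 unit/mL calmodulin, NADPH, 0.125 mg/mL ferrous hemoglobin-A₀ and H₄B in 100 mM HEPES (pH 7.5). Enzyme addition started the reaction, and NO-driven hemoglobin oxidation was followed at 401 nm. Km and kcat came from a nonlinear Michaelis–Menten fit of activity versus substrate concentration.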

[8] = substrate: N=C(N)NC[C@H]1C[C@@H]1[C@H](N)C(=O)O; assay: as §4; conditions: Bos taurus; how it was run: as §5
[9] = substrate: N=C(N)NC[C@H]1C[C@H]1[C@H](N)C(=O)O; assay: as §4; conditions: Bos taurus; how it was run: as §5
[10] = substrate: N=C(N)NCCC[C@H](N)C(=O)O; assay: (§6) Ratio of Kcat to Km for bovine eNOS by Michaelis-Menten equation analysis; conditions: Bos taurus; how it was run: as §5
[11] = substrate: N=C(N)NC[C@H]1C[C@@H]1[C@H](N)C(=O)O; assay: as §6; conditions: Bos taurus; how it was run: as §5
[12] = substrate: N=C(N)NC[C@H]1C[C@H]1[C@H](N)C(=O)O; assay: as §6; conditions: Bos taurus; how it was run: as §5

Protein	Km [1] [µM]	Km [2] [µM]	Km [3] [µM]	kcat/Km [4] [s⁻¹ mM⁻¹]	kcat/Km [5] [s⁻¹ mM⁻¹]	kcat/Km [6] [s⁻¹ mM⁻¹]	Km [7] [µM]	Km [8] [µM]	Km [9] [µM]	kcat/Km [10] [s⁻¹ mM⁻¹]	kcat/Km [11] [s⁻¹ mM⁻¹]	kcat/Km [12] [s⁻¹ mM⁻¹]
B1	9.5	20	582	110	99	3	–	–	–	–	–	–
B2	–	–	–	–	–	–	1.1	3.6	163	73	42	0.92

Source: ChEMBL document CHEMBL1828615, “Synthesis of a series of 3,4-methanoarginines as side-chain conformationally restricted analogues of arginine” (Bioorg Med Chem, 2011)
